Most compounds without a hit are left out; they make up all but 1.3% or so of the library.
Diaphorase act – counter-screen for diaphorase-based assays: diaphorase activators and chemical reducers; Diaphorase/resazurin coupled assay, resorufin fluorescence, 16 min; hits give high values; 1 = vehicle wells, 0 = NADH-free wells; activation factor at 20 µM; 190,000 tested, 0.005% active;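 active means diaphorase activity raised at least twofold by the compound at 20 µM; inactive means activation factor below 2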
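Material: bacterial diaphorase enzyme (C. kluyveri); amount: enzyme 0.07 U/mL final; reagent: NADH substrate 0.114 mM plus resazurin dye 0.1 mM, final; doses: single compound dose of 20 µM, 1% DMSO final; timing: 16 min enzyme reaction, ambient temperature; measured by: fluorescence of resorufin, 544 nm excitation, 590 nm emission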
Diaphorase inh – diaphorase inhibition or chemical oxidation counter-screen. diaphorase resazurin-to-resorufin fluorescence, NADH, 16 min; bacterial (C. kluyveri) enzyme, not human. inhibition, % at 20 µM. 190,000 tested, 0.69% active. AID 1217;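 active means primary screen inhibition at 20 µM above a set limit, cut at about 50% in these data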;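 further: plate controls were DMSO with full reaction for no effect and wells lacking NADH for full effect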
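Test system: bacterial diaphorase enzyme (C. kluyveri); Quantity: 0.14 U/mL diaphorase, enzyme working solution; Times: reaction incubation of 16 min at room temperature; Measured by: fluorescence of resorufin formed from resazurin, Ex 544/Em 590 nm; Benchmarks: positive control minus NADH, DMSO neutral control.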
PfG6PD inh – PfG6PD (Plasmodium falciparum) enzyme inhibition. PfGluPho enzyme, NADPH resazurin-diaphorase fluorescence. 350,000 tested, 0.78% active. inhibition, % at 20 µM;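 active means inhibition reaching at least a set limit at 20 µM in the primary screen, cut at about 59% in these data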;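 further: 0% = DMSO wells with substrate and 100% = DMSO wells lacking glucose-6-phosphate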
HKDC1 inhibitor – blocks human hexokinase HKDC1 activity. Q2TB90. recombinant HKDC1, G6PDH/diaphorase resazurin coupled fluorescence. inhibition, % at 20 µM. 340,000 tested, 0.16% active. AID 493160;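 active means inhibition above about 35% when tested at 20 µM, limit read from the data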;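 further: plate controls were DMSO wells with enzyme for no effect and DMSO wells lacking enzyme for full effect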
Target sequence (Q2TB90 whole entry, looked up): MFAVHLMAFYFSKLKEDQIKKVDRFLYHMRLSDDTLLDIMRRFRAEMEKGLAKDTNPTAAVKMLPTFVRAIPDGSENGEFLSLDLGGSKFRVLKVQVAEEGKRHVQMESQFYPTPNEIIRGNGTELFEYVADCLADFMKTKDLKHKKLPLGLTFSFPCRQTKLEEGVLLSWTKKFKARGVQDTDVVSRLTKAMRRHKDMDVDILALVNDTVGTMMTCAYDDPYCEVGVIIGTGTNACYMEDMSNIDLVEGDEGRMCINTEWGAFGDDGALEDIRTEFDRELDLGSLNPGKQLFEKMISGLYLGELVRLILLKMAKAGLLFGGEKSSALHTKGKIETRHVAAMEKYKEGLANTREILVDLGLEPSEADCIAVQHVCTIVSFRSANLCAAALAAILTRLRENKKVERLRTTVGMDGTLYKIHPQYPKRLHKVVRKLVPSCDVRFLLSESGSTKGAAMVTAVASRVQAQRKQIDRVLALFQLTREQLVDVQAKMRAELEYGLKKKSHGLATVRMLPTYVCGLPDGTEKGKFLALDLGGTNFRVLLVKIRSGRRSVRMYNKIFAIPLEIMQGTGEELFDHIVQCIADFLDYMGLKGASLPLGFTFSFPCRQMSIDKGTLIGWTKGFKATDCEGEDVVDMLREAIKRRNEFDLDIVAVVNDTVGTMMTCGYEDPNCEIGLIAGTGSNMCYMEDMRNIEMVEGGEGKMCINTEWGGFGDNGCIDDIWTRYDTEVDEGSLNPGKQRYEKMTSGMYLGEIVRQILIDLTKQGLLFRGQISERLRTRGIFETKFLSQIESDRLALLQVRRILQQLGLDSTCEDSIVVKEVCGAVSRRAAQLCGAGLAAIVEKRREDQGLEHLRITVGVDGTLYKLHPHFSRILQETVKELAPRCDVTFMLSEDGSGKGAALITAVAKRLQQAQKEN
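Assay system – recombinant HKDC1 (HK5) hexokinase enzyme, produced in-house · Input – HKDC1 at 5 µg/mL · Reagent – glucose plus 1 mM ATP as hexokinase substrates · Timing – 90 min reaction incubation at room temperature, dark · Measured by – G6PDH/diaphorase-coupled fluorescence, 1 mM NADP, 100 µM resazurin, 525/613 nm · Benchmarks – DMSO-enzyme wells negative, buffer-substituted wells positive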
G6PDH counter – counter-screen for G6PDH assay hits: L. mesenteroides G6PDH inhibition; Purified L. mesenteroides G6PDH, diaphorase/resazurin coupled fluorescence, 45 min; inhibition, % at 5 µM; 200,000 tested, 0.12% active; in the data active means inhibition above about 50%
Tb hexokinase – blocks Trypanosoma brucei hexokinase 1 activity. inhibition, % at 10 µM. recombinant TbHK1, G6PDH-coupled NADH A340. 220,000 tested, 0.11% active. AID 1430;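 active means inhibition of 50% or more in the single-dose primary screen; inactive means inhibition below 50%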
HKDC1 act conf – confirmation of human HKDC1 activators; 740 tested, 14% active; shares compounds with HKDC1 inhibitor; inhibition, % at 20 µM; recombinant HKDC1, G6PDH/diaphorase resazurin fluorescence; hits give low values;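 active means inhibition at or below a set negative limit, negative inhibition meaning the enzyme was activated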
The depositor's hits bear a star; nt = not tested or not shown.

SMILES | Diaphorase act | Diaphorase inh | PfG6PD inh | HKDC1 inhibitor | G6PDH counter | Tb hexokinase | HKDC1 act conf
O=C(CNC(=O)c1ccco1)OCC(=O)c1ccc(Cl)cc1 | 1.1 | -12 | -11 | -9 | 17 | 9 | nt
COC(=O)c1ccc2c(c1)C(C)(C)C(/C=C/c1ccccc1O)=[N+]2C | 0.9 | 10 | 14 | 38* | 3 | -5 | 7
O=C(OCC(=O)N1CCN(C(=O)c2ccco2)CC1)c1cc(-c2ccccc2)nc2ccccc12 | 0.7 | 28 | 6 | 37* | 8 | -12 | -23
CC(=O)Nc1cccc(NC(=O)Cc2cccs2)c1 | nt | nt | -4 | -1 | nt | nt | nt
Cc1ccn2c(Cc3ccccc3)c(-c3ccccc3)nc2c1 | nt | nt | 12 | nt | nt | nt | nt
COc1cc(NC(=O)c2cc([N+](=O)[O-])ccc2N2CCOCC2)ccc1NC(=O)c1ccco1 | nt | nt | -1 | 4 | nt | nt | nt
CCOC(=O)c1c(NC(=O)CSc2nnnn2-c2ccc(OC)cc2)sc(C)c1C | 1 | 4 | 90* | -48 | 5 | 21 | -42*
Cc1ccc(/C=C/c2nc3sc(C(=O)O)c(C)c3c(=O)[nH]2)cc1[N+](=O)[O-] | nt | nt | 29 | 47* | nt | nt | -27
Cc1ccc(-n2c3nc(=O)[nH]c(=O)c-3cc3cc([N+](=O)[O-])ccc32)cc1C | 0.1 | 91* | 43 | 61* | -34 | -8 | 65
CC1(C)CC(NC(=O)CCc2nnc(CCCCc3ccccc3)o2)CCO1 (stereo not given) | 1.1 | -5 | -1 | 6 | 7 | 1 | nt
Cc1cc(C)cc(Nc2cc(=O)n(C3CCCCC3)c(=O)[nH]2)c1 | 0.8 | 17 | -4 | 5 | 2 | -4 | nt
COc1ccc(C2=CC3=C(Br)C(=O)C(C)(O)C(=O)C3=CO2)cc1 (stereo not given) | nt | nt | 22 | 34 | nt | -7 | -5
COc1ncnc2c1ncn2CCCNCc1ccccc1 | nt | nt | 1 | nt | nt | nt | nt
CCN(CC)c1ccc2c(c1)oc(=O)c1c(Cl)cc(=O)oc12 | 0.8 | 16 | 8 | 49* | -37 | 3 | 48
O=S(=O)(c1cc(Cl)cc(Cl)c1O)N1CCC2(CC1)OCCO2 | nt | nt | -24 | 34 | nt | nt | -12
Cc1cc(C)n(Cc2ccc(C(=O)N/N=C/c3ccc(-c4ccc([N+](=O)[O-])cc4)o3)o2)n1 | nt | nt | 11 | 66* | nt | nt | 31
Cc1cc(C)n2nc(SCC(=O)NC3CCCCC3C)nc2n1 (stereo not given) | nt | nt | -11 | 2 | nt | nt | nt
O=C(CSc1nnc(SCc2cccc3ccccc23)s1)N/N=C/c1c[nH]c2ccccc12 | 0.8 | 23 | 42 | 12 | -40 | -19 | nt
O=C1c2ccccc2-c2onc3ccc(Oc4ccccc4)c1c23 | 0.7 | 25 | 38 | 34 | 28 | -4 | 28
N#CC(C#N)=Cc1cc2ccccc2nc1N1CCCCC1 | 0.9 | 7 | 9 | 38* | 6 | -3 | 17
Cc1onc(-c2ccccc2)c1C(=O)NC(=S)NNC(=O)c1ccccc1O | 0.8 | 22 | -33 | -45 | 0 | -17 | -17
COc1ccc(NC(=O)CSc2nnc(-c3cccs3)n2C)cc1OC | 1 | -3 | -15 | -5 | -3 | -9 | nt
COc1ccc2cc(CCNC(=O)c3ccc(S(=O)(=O)N4CCCC4)cc3)c(=O)[nH]c2c1 | nt | nt | 8 | 33 | nt | nt | 60
COc1ccccc1N(C)S(=O)(=O)c1ccc(Cl)c(C(=O)NCC2(N(C)C)CCCCC2)c1 | nt | nt | -6 | 42* | nt | nt | -28
O=C1/C(=C\c2ccc(-c3ccccc3[N+](=O)[O-])o2)C(c2ccccc2)=NN1c1ccccc1 | 0.8 | 19 | 16 | 42* | -4 | -6 | 3
CN(C(=O)c1cc2n(n1)C(C(F)(F)F)CC(c1ccco1)N2)c1ccc(OC(F)(F)F)cc1 (stereo not given) | 1.1 | -8 | 5 | 3 | -4 | 2 | nt
COc1ccc(-c2nnc(SC)nc2-c2ccc(OC)c([N+](=O)[O-])c2)cc1[N+](=O)[O-] | nt | nt | 42 | 34 | nt | nt | 13
Cc1ccc(C)c(S(=O)(=O)Nc2cc(SCC(=O)O)c(O)c3ccccc23)c1 | 0.7 | 32 | 104* | 63* | 48 | 31 | 55
Cc1ccc(C(=O)COC(=O)CNC(=O)CNC(=O)c2ccc(C)cc2)cc1 | 1.1 | -6 | -5 | -7 | 15 | 2 | nt

Bioassay records as filed in PubChem.
